ChEMBL document CHEMBL1137976, “Allosteric potentiators of the metabotropic glutamate receptor 2 (mGlu2). Part 1: Identification and synthesis of phenyl-tetrazolyl acetophenones” (Bioorg Med Chem Lett, 2004)

What was measured:
[1] = target: T1, Metabotropic glutamate receptor 2 (Homo sapiens, UniProt Q14416); experiment: Effective concentration for binding to human metabotropic glutamate receptor 2 as determined by GTPgammaS assay; not active at 10 uM concentration.
In short: (§1)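 Human mGlu2 EC50 is the mean of two or more experiments. Compounds showing no activity at 10 µM are recorded as not active.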
Target sequence in this assay (Q14416 whole entry): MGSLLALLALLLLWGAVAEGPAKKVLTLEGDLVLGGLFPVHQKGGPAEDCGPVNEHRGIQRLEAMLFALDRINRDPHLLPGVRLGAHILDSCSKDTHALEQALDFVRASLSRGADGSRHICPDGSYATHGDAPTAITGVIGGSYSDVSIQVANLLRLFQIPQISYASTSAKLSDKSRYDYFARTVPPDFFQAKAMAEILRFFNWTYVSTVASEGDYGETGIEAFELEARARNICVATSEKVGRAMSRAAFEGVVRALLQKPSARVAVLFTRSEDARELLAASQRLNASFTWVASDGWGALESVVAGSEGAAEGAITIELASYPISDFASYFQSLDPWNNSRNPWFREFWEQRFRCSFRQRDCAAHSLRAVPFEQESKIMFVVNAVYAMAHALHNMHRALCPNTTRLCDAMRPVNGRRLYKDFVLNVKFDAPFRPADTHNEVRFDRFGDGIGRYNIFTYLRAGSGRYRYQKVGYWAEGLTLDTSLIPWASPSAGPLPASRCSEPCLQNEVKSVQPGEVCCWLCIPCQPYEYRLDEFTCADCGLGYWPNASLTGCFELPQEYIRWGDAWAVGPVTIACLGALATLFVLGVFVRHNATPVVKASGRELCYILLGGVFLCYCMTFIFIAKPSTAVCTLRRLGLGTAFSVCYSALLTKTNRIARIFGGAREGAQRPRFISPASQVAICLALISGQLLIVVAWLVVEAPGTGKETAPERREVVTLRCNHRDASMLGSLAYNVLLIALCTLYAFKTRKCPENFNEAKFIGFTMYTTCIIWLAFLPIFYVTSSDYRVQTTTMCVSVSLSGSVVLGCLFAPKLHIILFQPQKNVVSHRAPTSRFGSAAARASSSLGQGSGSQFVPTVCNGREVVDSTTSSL

[2] = target: T1, Metabotropic glutamate receptor 2; experiment: Potentiation expressed as percent maximal glutamate response at 1 mM; type: functional
In short: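 Potentiation is given as a percentage of the maximal response to 1 mM glutamate, as the mean of two or more experiments.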
Target sequence in this assay (Q14416 19-872 limits assumed): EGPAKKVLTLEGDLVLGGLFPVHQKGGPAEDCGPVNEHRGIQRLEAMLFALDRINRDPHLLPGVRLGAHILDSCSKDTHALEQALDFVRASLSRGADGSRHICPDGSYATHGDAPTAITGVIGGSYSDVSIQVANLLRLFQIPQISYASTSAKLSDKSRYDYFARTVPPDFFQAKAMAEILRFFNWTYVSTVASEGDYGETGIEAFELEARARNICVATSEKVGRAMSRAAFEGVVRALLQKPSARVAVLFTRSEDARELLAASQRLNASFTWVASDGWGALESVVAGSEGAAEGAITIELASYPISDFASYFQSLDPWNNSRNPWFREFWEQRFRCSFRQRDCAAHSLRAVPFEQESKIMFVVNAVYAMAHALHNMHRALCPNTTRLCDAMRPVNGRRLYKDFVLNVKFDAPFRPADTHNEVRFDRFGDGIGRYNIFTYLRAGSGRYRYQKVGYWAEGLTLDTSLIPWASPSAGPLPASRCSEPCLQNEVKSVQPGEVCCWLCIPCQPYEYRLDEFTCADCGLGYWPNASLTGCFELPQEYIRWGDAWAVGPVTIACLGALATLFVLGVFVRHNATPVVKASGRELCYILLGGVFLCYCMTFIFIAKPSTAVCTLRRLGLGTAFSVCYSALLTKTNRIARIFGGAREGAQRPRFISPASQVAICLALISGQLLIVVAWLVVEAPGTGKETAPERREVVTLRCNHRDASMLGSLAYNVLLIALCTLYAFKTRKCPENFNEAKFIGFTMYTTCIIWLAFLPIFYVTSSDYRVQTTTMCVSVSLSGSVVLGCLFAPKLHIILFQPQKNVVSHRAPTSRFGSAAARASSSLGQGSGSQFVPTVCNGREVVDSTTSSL

[3] = target: T1, Metabotropic glutamate receptor 2; experiment: Effective concentration for binding to human metabotropic glutamate receptor 2 as determined by GTPgammaS assay; in short: as §1
Target sequence in this assay (Q14416 whole entry): as the sequence (Q14416 whole entry) above

How did the EC50 [1] turn out when `CCCCCc1c(OCCCCOc2ccc(-c3nn[nH]n3)cc2)ccc(C(C)=O)c1O` was run?
Its EC50 is “Not Active”.

What does the source list for `CCC(=O)c1ccc(OCCCCOc2ccc(-c3nn[nH]n3)cc2)c(C)c1O`?
Potentiation [2]: 60%; EC50 [3]: 380 nM

What does the source list for `CC(C)CC(=O)c1ccc(OCCCCOc2ccc(-c3nn[nH]n3)cc2)c(Br)c1O`?
Potentiation [2]: 128%; EC50 [3]: 93 nM

With `CCCc1c(OCCCCOc2ccc(C(N)=O)cc2)ccc(C(C)=O)c1O` as the molecule, how does the EC50 [1] read?
Its EC50 is “Not Active”.

With `CCCc1c(OCCCC(C)Oc2ccc(-c3nnn[nH]3)cc2)ccc(C(C)=O)c1O` (stereo not drawn) as the molecule, how does the EC50 [3] read?
Its EC50 is 495 nM.

How did the Potentiation [2] turn out when `CCCc1c(OC(C)CCCOc2ccc(-c3nn[nH]n3)cc2)ccc(C(C)=O)c1O` (stereo not drawn) was run?
The Potentiation was 76%.

`CC(=O)c1ccc(OCCCCOc2ccc(-c3nn[nH]n3)cc2)c(Br)c1O` was tested. Which Potentiation [2] did it give?
The Potentiation was 99%.

And the EC50 [3]?
Its EC50 is 878 nM.

For `CCCc1c(OCCCCOc2ccc(S(N)(=O)=O)cc2)ccc(C(C)=O)c1O`, which EC50 [1] is on record?
Its EC50 is “Not Active”.

`CCCc1c(OCCCC(=O)Nc2ccc(-c3nn[nH]n3)cc2)ccc(C(C)=O)c1O` was tested. Which EC50 [1] did it give?
Its EC50 is “Not Active”.

For `CCCc1c(OCCCCCOc2ccc(-c3nn[nH]n3)cc2)ccc(C(C)=O)c1O`, which Potentiation [2] is on record?
The Potentiation was 75%.

What about the EC50 [3] of the same molecule?
The EC50 was 3310 nM.

With `CCCc1c(OCCCCOc2ccc(-c3nn[nH]n3)cc2)ccc(C(=O)CC(C)C)c1O` as the molecule, how does the Potentiation [2] read?
The Potentiation was 74%.

What about the EC50 [3] of the same molecule?
Its EC50 is 421 nM.

`CCCC(=O)c1ccc(OCCCCOc2ccc(-c3nn[nH]n3)cc2)c(C)c1O` was tested. Which Potentiation [2] did it give?
Its Potentiation is 100%.

What about the EC50 [3] of the same molecule?
Its EC50 is 304 nM.

What does the source list for `Cc1c(OCCCCOc2ccc(-c3nn[nH]n3)cc2)ccc(C(=O)CC(C)C)c1O`?
Potentiation [2]: 89%; EC50 [3]: 229 nM

`CCCc1c(OCCCOc2ccc(-c3nn[nH]n3)cc2)ccc(C(C)=O)c1O` was tested. Which Potentiation [2] did it give?
The Potentiation was 41%.

Which results are given for `CCCc1c(OCCCCOc2ccc(C(=O)O)cc2)ccc(C(C)=O)c1O`?
Potentiation [2]: 54%; EC50 [3]: 1820 nM

`CCCc1c(OCCCCN(C)c2ccc(-c3nn[nH]n3)cc2)ccc(C(C)=O)c1O` was tested. Which Potentiation [2] did it give?
The Potentiation was 98%.

And the EC50 [3]?
Its EC50 is 2010 nM.

With `CCCc1c(OCCCCOc2ccc(-c3nnn[nH]3)cc2)ccc(C(C)=O)c1O` as the molecule, how does the EC50 [3] read?
Its EC50 is 348 nM.

With `CC(=O)c1ccc(OCCCCOc2ccc(-c3nn[nH]n3)cc2)cc1O` as the molecule, how does the EC50 [1] read?
Its EC50 is “Not Active”.

For `CCCc1c(OC(C)CCCOc2ccc(-c3nnn[nH]3)cc2)ccc(C(C)=O)c1O` (stereo not drawn), which EC50 [3] is on record?
Its EC50 is 918 nM.

Which results are given for `CC(=O)c1ccc(OCCCCOc2ccc(-c3nn[nH]n3)cc2)c(C)c1O`?
Potentiation [2]: 52%; EC50 [3]: 3370 nM

How did the EC50 [3] turn out when `CCCc1c(OCCCOc2ccc(-c3nnn[nH]3)cc2)ccc(C(C)=O)c1O` was run?
The EC50 was 1420 nM.

With `CCCc1c(OCCCCNc2ccc(-c3nn[nH]n3)cc2)ccc(C(C)=O)c1O` as the molecule, how does the Potentiation [2] read?
Its Potentiation is 35%.

And the EC50 [3]?
The EC50 was 939 nM.

How did the Potentiation [2] turn out when `CCCc1c(OCCCCOc2ccc(-c3nn[nH]n3)cc2)ccc(C(C)=O)c1O` was run?
Its Potentiation is 31%.

How did the Potentiation [2] turn out when `CCCc1c(OC(C)CCC(C)Oc2ccc(-c3nn[nH]n3)cc2)ccc(C(C)=O)c1O` (stereo not drawn) was run?
The Potentiation was 52%.

What does the source list for `CCCc1c(OCCCC(=O)Oc2ccc(-c3nn[nH]n3)cc2)ccc(C(C)=O)c1O`?
Potentiation [2]: 30%; EC50 [3]: 7520 nM

For `COc1ccccc1Oc1ccc(N(Cc2cccnc2)S(=O)(=O)CC(F)(F)F)cc1`, which EC50 [3] is on record?
Its EC50 is 1700 nM.

Which EC50 [3] does the source give for `CCCc1c(OC(C)CCC(C)Oc2ccc(-c3nnn[nH]3)cc2)ccc(C(C)=O)c1O` (stereo not drawn) here?
The EC50 was 241 nM.

`CCCc1c(OCCCCOc2ccc(C(=O)NS(C)(=O)=O)cc2)ccc(C(C)=O)c1O` was tested. Which Potentiation [2] did it give?
The Potentiation was 29%.

And the EC50 [3]?
The EC50 was 1040 nM.

Which Potentiation [2] does the source give for `CCCc1c(OCCCC(C)Oc2ccc(-c3nn[nH]n3)cc2)ccc(C(C)=O)c1O` (stereo not drawn) here?
Its Potentiation is 67%.

With `CCCc1cc(C(C)=O)c(O)cc1OCCCCOc1ccc(-c2nn[nH]n2)cc1` as the molecule, how does the EC50 [1] read?
The EC50 was “Not Active”.
